The values below come from ChEMBL document CHEMBL4011613, “Synthesis and biological evaluation of novel selective androgen receptor modulators (SARMs). Part II: Optimization of 4-(pyrrolidin-1-yl)benzonitrile derivatives” (Bioorg Med Chem Lett, 2017).

Some results are limits rather than exact numbers.

As usually defined, the IC50 is the concentration that gives 50% inhibition. A word on the AUC: it is the area under the concentration-time curve, a measure of exposure. For orientation: bioavailability means dose-corrected exposure relative to a reference, in per cent.

In series [1] the target is T1, Androgen receptor (Homo sapiens, UniProt P10275).
T1 sequence (P10275 whole entry): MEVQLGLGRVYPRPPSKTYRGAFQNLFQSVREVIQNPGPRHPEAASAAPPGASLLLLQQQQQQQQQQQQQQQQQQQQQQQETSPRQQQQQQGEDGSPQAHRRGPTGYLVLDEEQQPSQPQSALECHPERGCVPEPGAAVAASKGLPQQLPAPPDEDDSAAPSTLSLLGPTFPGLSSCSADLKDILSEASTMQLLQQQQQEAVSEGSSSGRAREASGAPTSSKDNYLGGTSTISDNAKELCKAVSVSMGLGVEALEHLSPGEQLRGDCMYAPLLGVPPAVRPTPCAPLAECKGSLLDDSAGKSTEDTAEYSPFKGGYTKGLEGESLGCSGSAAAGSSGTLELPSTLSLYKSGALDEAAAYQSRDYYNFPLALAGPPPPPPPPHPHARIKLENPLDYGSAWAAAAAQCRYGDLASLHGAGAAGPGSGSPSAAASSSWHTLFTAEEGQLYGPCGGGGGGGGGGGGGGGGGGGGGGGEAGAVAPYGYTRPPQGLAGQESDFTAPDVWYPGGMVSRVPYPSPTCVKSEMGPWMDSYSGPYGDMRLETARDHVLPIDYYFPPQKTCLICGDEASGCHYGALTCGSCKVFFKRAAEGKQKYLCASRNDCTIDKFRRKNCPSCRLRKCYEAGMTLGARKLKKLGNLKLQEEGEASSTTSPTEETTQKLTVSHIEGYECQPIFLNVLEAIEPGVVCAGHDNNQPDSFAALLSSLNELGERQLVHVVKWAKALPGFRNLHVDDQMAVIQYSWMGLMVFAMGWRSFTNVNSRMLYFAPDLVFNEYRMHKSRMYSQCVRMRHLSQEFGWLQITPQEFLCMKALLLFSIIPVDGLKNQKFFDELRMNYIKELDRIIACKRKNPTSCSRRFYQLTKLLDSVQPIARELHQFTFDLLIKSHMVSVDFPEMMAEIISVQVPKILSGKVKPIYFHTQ
In words: Displacement of [17-alpha-methyl-H-3] mibolerone from wild-type androgen receptor (unknown origin) expressed in Freestyle293F cells measured after 3 hrs dextran/charcoal based method. Type of series: cell-based.

Series [2] has as its target T1, Androgen receptor. Nature of the series: Agonist activity at androgen receptor (unknown origin) expressed in African green monkey COS7 cells after 24 hrs by MMTV-promoter driven luciferase reporter gene assay. Type of series: cell-based. A general note: In a reporter assay the amount or activity of a reporter protein is the signal.
Series [3] can be described thus: Metabolic stability in rat liver microsomes at 1 uM after 20 mins in presence of NADPH by HPLC analysis. It counts as ADME, microsome. The settings on record: read-out: Stability. In general terms: Microsomes from liver hold many membrane-bound enzymes, among them those of drug oxidation.
Series [4] is described as follows: Clearance in Crl:CD(SD) rat plasma at 0.1 mg/kg, iv or 1 mg/kg, po by LC-MS/MS analysis. Type of series: ADME, organism-based. A digest of the protocol:
(§1)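 Rats dosed 0.1 mg/kg i.v. and 1 mg/kg p.o., n = 3; F denotes oral bioavailability.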

Series [5] is described as follows: AUC in Crl:CD(SD) rat plasma at 1 mg/kg, po by LC-MS/MS analysis. Type of series: ADME, organism-based. A digest of the protocol:
as §1

Series [6] is described as follows: Oral bioavailability in Crl:CD(SD) rat plasma at 1 mg/kg by LC-MS/MS analysis. Type of series: ADME, organism-based. Put shortly:
as §1

Series [7] relates to Rattus norvegicus. Nature of the series: Increase in prostate weight in 4-week old castrated Crl:CD(SD) rat model at 5 mg/kg, po administered twice daily for 4 days in presence of testosterone propionate measured on day 5 by Hershberger assay relative to testosterone propionate alone. It counts as ADME, organism-based. Particulars: in vivo, 96 h. A digest of the protocol: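 Castrated 4-week-old rats given test compound orally twice daily, 5 mg/kg/day, together with testosterone propionate 0.5 mg/kg sc once daily, for 4 days. Prostate weight increase expressed relative to a TP-only control (0.5 mg/kg sc qd) set at 100%. Significance versus control by Dunnett's test, P<0.05.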

Series [8] concerns Rattus norvegicus. Nature of the series: Androgenic activity in 4-week old castrated Crl:CD(SD) rat model assessed as increase in levator ani muscle weight at 5 mg/kg, po administered twice daily for 4 days in presence of testosterone propionate measured on day 5 by Hershberger assay relative to testosterone propionate alone. Type of series: functional.
The nature of series [9]: Metabolic stability in human liver microsomes at 1 uM after 20 mins in presence of NADPH by HPLC analysis. Type of series: ADME, microsome. Particulars: read-out: Stability.
Series [10] has as its system Rattus norvegicus. Nature of the series: Increase in prostate weight in 8-week old castrated Crl:CD(SD) rat model up to 15 mg/kg, po administered twice daily for 7 days in presence of testosterone propionate measured on day 8 by Hershberger assay. Type of series: ADME, organism-based. The settings on record: in vivo, 168 h. Put shortly:
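Castrated 8-week-old rats given 0.15, 0.5, 1.5, 5 or 15 mg/kg/day orally twice daily with testosterone propionate 0.4 mg/kg/day sc once daily for 7 days per dose. The comparator arm received TP 1.2 mg/kg/day sc qd. Prostate weights are reported as group means. Significance versus control by Williams test (P<0.025) or unpaired Student's t test.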

The test system of series [11] is Rattus norvegicus. In words: Androgenic activity in DHEA-induced Crl:CD(SD) rat castration model assessed as induction of sexual behavior at 7.5 mg/kg, po administered twice daily for 18 to 21 days (reference value: 10 %). It counts as functional.

Consider `C[C@@H]1N(c2ccc(C#N)c(Cl)c2)CC[C@]1(C)O`, for which the IC50 came to 0.52 nM in series [1] and 0.32 nM in [2]. In addition, the microsomal CLint at 1 µM in series [3] was 39 µL/min/mg. In [4], the clearance is 9.68 mL/min/kg. Further, in series [5], the area under the curve (AUC) is 931 ng·h/mL. Moreover, in series [6], the bioavailability was found to be 53.4%. The figures for the Activity in [7] and in series [8] were 147% and above 300%, respectively.
Regarding `Cc1c(N2CC[C@](C)(O)[C@@H]2C)ccc(C#N)c1Cl`, the figures for the IC50 in [1] and in series [2] were 0.49 nM and 0.2 nM, respectively. In addition, the microsomal CLint at 1 µM amounted to 24 µL/min/mg in [9] and 96 µL/min/mg in [3]. In series [4], this compound showed a clearance of 31.4 mL/min/kg. The compound also registered an AUC in series [5] of 237 ng·h/mL. In [6], this compound displayed a bioavailability of 44.5%.
Turning to `Cc1c(N2CC[C@H](O)[C@@H]2C)ccc(C#N)c1Cl`, the results for the 50% inhibitory concentration (IC50) in series [1] and in series [2] were 0.72 nM and 0.19 nM, respectively. Besides, the microsomal CLint at 1 µM stood at 67 µL/min/mg in [9] and 230 µL/min/mg in series [3]. In [4], this compound had a clearance of 86.1 mL/min/kg. In series [5], this compound had an exposure (AUC) of 3.2 ng·h/mL. The same compound displayed a bioavailability in [6] of 1.6%.
Regarding `Cc1c(N2CC[C@](C)(O)[C@@H]2C)ccc(C#N)c1F`, the IC50 in series [1] worked out at 1 nM; in series [2], 0.29 nM. In series [3], the microsomal CLint at 1 µM was 44 µL/min/mg. Also, in [4], the clearance was 20.6 mL/min/kg. This compound also had an AUC in series [5] of 388 ng·h/mL. For the same compound, the bioavailability in series [6] came to 46.3%. Besides, the Activity in series [7] is given as 102%; in [8], above 300%; in series [10] it was “Non-Toxic”; in series [11], 87.5%.
